Results taken from ChEMBL document CHEMBL4219111, “Multifunctional 5,6-dimethoxybenzo[d]isothiazol-3(2H)-one-N-alkylbenzylamine derivatives with acetylcholinesterase, monoamine oxidases and β-amyloid aggregation inhibitory activities as potential agents against Alzheimer's disease” (Bioorg Med Chem, 2018).

What was measured:
Acetylcholinesterase = Acetylcholinesterase (Electrophorus electricus, UniProt O42275); assay: Inhibition of Electrophorus electricus AChE using acetylthiocholine iodide as substrate measured after 15 mins by Ellman's method
Chain of Acetylcholinesterase (O42275 whole entry): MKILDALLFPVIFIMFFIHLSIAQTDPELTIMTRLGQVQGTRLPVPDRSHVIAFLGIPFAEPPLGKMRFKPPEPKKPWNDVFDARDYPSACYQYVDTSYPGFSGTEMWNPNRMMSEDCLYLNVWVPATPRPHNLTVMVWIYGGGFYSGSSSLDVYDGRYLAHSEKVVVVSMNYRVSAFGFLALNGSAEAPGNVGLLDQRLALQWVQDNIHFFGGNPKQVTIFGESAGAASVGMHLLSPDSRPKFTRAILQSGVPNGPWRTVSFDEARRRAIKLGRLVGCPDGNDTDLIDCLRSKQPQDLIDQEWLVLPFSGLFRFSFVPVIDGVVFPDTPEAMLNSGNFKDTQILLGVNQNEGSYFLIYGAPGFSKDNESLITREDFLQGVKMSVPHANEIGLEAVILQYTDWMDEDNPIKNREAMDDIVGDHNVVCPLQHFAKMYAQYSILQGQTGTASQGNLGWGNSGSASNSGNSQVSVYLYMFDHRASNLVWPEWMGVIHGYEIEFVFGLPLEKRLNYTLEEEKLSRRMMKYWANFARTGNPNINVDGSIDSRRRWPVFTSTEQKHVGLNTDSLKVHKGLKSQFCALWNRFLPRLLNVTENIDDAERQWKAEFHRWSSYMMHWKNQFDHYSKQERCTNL

Rattus norvegicus = species on record: Rattus norvegicus; assay: Inhibition of rat serum BuChE using butyrylthiocholine iodide as substrate measured at 50 uM after 15 mins by Ellman's method relative to control
Outline: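 Rat serum (25%) as enzyme source; modified Ellman method in […] pH 7.4 with 1 mmol/L butyrylthiocholine iodide and 0.2% DTNB; 37 °C for 15 min, absorbance at 405 nm. Percent inhibition at 50 µM test compound, each concentration in triplicate.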

[1] = Antioxidant activity assessed as trolox equivalents of AAPH radical scavenging activity at 5 uM preincubated for 15 mins followed by AAPH addition measured every min for 90 mins by ORAC-FL assay; format: functional
Outline: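 ORAC-FL in 75 mM phosphate buffer pH 7.4, 200 µL final. Sample plus fluorescein (150 nM final) pre-incubated 15 min at 37 °C, then AAPH added (12 mM final). Fluorescence read every minute for 90 min, ex 485/em 535 nm, normalized to FL+AAPH blank. Trolox standard 1-8 µM final; values given as µM Trolox equivalent per µM compound. Duplicate wells, at least three independent assays.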

[2] = molecular target: Amyloid-beta precursor protein (Homo sapiens) (UniProt P05067); assay: Inhibition of self-induced aggregation of amyloid beta (1 to 42) (unknown origin) at 25 uM after 24 hrs by thioflavin T fluorescence-based fluorometric method relative to control
Chain of Amyloid-beta precursor protein (Homo sapiens) (P05067 whole entry): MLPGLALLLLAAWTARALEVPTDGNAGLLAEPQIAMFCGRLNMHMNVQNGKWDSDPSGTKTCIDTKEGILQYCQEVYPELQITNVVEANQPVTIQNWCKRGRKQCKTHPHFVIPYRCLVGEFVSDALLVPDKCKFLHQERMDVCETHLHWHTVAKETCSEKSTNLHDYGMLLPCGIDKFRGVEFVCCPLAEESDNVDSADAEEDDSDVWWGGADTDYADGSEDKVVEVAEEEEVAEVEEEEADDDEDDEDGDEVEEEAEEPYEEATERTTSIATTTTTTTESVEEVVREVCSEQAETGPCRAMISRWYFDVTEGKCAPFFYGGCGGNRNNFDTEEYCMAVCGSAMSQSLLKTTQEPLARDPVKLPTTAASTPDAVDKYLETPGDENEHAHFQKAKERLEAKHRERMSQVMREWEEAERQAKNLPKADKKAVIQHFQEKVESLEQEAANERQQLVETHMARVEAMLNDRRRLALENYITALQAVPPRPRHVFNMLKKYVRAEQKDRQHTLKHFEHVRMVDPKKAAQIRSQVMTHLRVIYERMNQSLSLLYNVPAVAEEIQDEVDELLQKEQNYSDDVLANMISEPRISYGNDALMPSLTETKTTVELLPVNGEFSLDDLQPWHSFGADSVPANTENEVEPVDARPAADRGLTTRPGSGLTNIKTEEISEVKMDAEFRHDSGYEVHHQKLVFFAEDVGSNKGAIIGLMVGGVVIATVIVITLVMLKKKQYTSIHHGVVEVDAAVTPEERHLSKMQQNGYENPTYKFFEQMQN
Outline: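 Aβ1-42 pretreated in HFIP 24 h at room temperature, dried, redissolved in DMSO. Peptide (25 µM final) incubated with compound (25 µM final) in 50 mM phosphate pH 7.4 for 24 h at 37 °C. ThT (5 µM) added in 50 mM glycine-NaOH pH 8.5; fluorescence read at ex 446/em 490 nm. Inhibition = (1 − IFi/IFc)×100 after background subtraction, triplicate.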

[3] = molecular target: T1, Amine oxidase [flavin-containing] A (Homo sapiens, UniProt P21397); assay: Inhibition of recombinant human MAO-A using kynuramine as substrate after 30 mins by fluorescence assay
T1 sequence (P21397 whole entry): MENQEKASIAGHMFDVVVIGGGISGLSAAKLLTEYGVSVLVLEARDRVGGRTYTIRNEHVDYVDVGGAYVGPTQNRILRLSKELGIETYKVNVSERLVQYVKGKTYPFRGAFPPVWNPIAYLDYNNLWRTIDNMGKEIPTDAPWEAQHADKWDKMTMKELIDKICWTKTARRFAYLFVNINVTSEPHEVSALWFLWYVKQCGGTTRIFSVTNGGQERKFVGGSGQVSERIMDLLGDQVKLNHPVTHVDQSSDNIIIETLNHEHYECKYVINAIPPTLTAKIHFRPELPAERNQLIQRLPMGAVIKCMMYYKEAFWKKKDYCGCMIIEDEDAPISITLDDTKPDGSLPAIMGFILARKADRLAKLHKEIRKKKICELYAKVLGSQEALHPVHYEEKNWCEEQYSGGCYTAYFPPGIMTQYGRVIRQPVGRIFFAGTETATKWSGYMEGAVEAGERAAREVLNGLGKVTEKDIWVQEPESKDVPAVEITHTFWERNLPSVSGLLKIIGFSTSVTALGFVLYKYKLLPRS

[4] = molecular target: T2, Amine oxidase [flavin-containing] B (Homo sapiens, UniProt P27338); assay: Inhibition of recombinant human MAO-B at 10 uM using kynuramine as substrate after 30 mins by fluorescence assay relative to control; conditions: 0.5 h
T2 sequence (P27338 whole entry): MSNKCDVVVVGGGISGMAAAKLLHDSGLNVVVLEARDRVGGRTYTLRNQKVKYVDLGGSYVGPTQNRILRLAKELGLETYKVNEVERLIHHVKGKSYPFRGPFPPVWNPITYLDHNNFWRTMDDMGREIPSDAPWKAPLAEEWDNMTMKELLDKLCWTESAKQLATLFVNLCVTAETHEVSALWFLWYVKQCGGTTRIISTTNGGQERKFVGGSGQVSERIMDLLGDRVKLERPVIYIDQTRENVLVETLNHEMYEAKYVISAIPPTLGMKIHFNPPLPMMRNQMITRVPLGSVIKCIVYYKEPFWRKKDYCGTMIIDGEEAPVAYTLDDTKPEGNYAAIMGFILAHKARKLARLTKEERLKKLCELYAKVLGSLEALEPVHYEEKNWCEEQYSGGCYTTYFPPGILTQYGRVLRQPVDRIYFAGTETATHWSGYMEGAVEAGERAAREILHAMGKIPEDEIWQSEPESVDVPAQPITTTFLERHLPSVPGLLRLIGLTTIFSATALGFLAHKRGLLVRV
Outline: (§1)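 Recombinant human MAO-A or MAO-B, kynuramine substrate (45 µM for MAO-A, 30 µM for MAO-B), in 100 mM potassium phosphate pH 7.40 with 20.2 mM KCl and under 4% DMSO. Enzyme (7.5 µg/mL) starts the reaction; 30 min at 37 °C. Stopped with NaOH plus water, centrifuged, supernatant fluorescence read at ex 310/em 400 nm. Percent inhibition at 10 µM.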

[5] = molecular target: T1, Amine oxidase [flavin-containing] A; assay: Inhibition of recombinant human MAO-A at 10 uM using kynuramine as substrate after 30 mins by fluorescence assay relative to control; conditions: 0.5 h; outline: as §1
[6] = molecular target: T2, Amine oxidase [flavin-containing] B; assay: Inhibition of recombinant human MAO-B using kynuramine as substrate after 30 mins by fluorescence assay
Homo sapiens = species on record: Homo sapiens; assay: Selectivity index, ratio of IC50 for recombinant human MAO-A to IC50 for recombinant human MAO-B
Outline: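 Ratio of IC50s, each from a sigmoidal curve of initial kynuramine oxidation rate versus log inhibitor concentration. Curves used six concentrations within 0-100 µM, spanning at least three orders of magnitude. IC50s determined in triplicate.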

SMILES	IC50 (Acetylcholinesterase)	inhibition (Rattus norvegicus)	Activity [1]	inhibition [2]	IC50 [3]	inhibition at 10 µM [4]	inhibition at 10 µM [5]	IC50 [6]	Ratio IC50 (Homo sapiens)
CCN(CCCn1sc2cc(OC)c(OC)cc2c1=O)Cc1ccccc1OC	8.3 µM	18.9%	0.82 equiv	12.4%	15.5 µM	37%	–	–	–
COc1ccccc1CN(C)CCCCCCN1C(=O)c2cc(OC)c(OC)cc2S1(=O)=O	1.02 µM	< 5%	0.16 equiv	23.9%	–	29.2%	28.1%	–	–
CCN(CCCn1sc2cc(OC)c(OC)cc2c1=O)Cc1ccccc1N(C)C	9.7 µM	27.9%	0.22 equiv	19.8%	16.6 µM	45.4%	–	–	–
COc1cc2s[nH]c(=O)c2cc1OC	34.9 µM	10.3%	0.29 equiv	12.2%	21 µM	14%	–	–	–
CCN(CCCCn1sc2cc(OC)c(OC)cc2c1=O)Cc1ccccc1N(C)C	7.1 µM	32.6%	0.34 equiv	11.7%	9.9 µM	46.5%	–	–	–
COc1cc2sn(CCCCCCN(C)Cc3ccccc3)c(=O)c2cc1OC	0.35 µM	23.1%	0.29 equiv	4.3%	23 µM	–	–	13.2 µM	1.74
CCN(CCCCn1sc2cc(OC)c(OC)cc2c1=O)Cc1ccccc1OC	4.99 µM	36.4%	0.3 equiv	21.1%	9.6 µM	–	–	19.4 µM	0.49
COc1ccccc1CN(C)CCCn1sc2cc(OC)c(OC)cc2c1=O	12 µM	10.8%	0.83 equiv	21.8%	9.4 µM	48.6%	–	–	–
CCN(CCCCCCn1sc2cc(OC)c(OC)cc2c1=O)Cc1ccccc1N(C)C	0.56 µM	46.8%	0.35 equiv	31.2%	3.4 µM	–	–	19.6 µM	0.17
CCN(CCCn1sc2cc(OC)c(OC)cc2c1=O)Cc1ccc(N(C)C)cc1	12.9 µM	9.6%	0.58 equiv	13.4%	11.3 µM	40.1%	–	–	–
COc1ccccc1CN(C)CCCCCCn1c(=O)c2cc(OC)c(OC)cc2[s+]1[O-] (centres undefined)	0.8 µM	28.7%	0.33 equiv	38%	–	12.2%	23.8%	–	–
CCN(CCCCCCn1c(=O)c2cc(OC)c(OC)cc2[s+]1[O-])Cc1ccccc1 (centres undefined)	0.38 µM	8.1%	0.23 equiv	29.2%	–	14.6%	21.5%	–	–
CCN(CCCCn1sc2cc(OC)c(OC)cc2c1=O)Cc1ccccc1	0.8 µM	21.8%	0.53 equiv	9.4%	19.9 µM	–	–	20.1 µM	0.99
COc1cc2sn(CCCN(C)Cc3ccccc3)c(=O)c2cc1OC	7.5 µM	11.5%	0.91 equiv	7.6%	6.9 µM	44.4%	–	–	–
COc1ccccc1CN(C)CCCCCCn1sc2cc(OC)c(OC)cc2c1=O	0.61 µM	28.8%	0.26 equiv	20.2%	19.9 µM	–	–	13.7 µM	1.45
COc1cc2sn(CCCCN(C)Cc3ccccc3)c(=O)c2cc1OC	1.2 µM	14.7%	0.21 equiv	17.3%	8.9 µM	–	–	19.7 µM	0.45
CCN(CCCn1sc2cc(OC)c(OC)cc2c1=O)Cc1ccccc1	6.65 µM	12.3%	0.84 equiv	19.6%	9.9 µM	46.3%	–	–	–
COc1ccccc1CN(C)CCCCn1sc2cc(OC)c(OC)cc2c1=O	5.9 µM	25.5%	0.39 equiv	11.7%	7.1 µM	–	–	19.2 µM	0.37
CCN(CCCCn1sc2cc(OC)c(OC)cc2c1=O)Cc1ccc(N(C)C)cc1	8.85 µM	23.2%	2.14 equiv	32.5%	15.9 µM	–	–	18.8 µM	0.85
CCN(CCCCCCn1sc2cc(OC)c(OC)cc2c1=O)Cc1ccc(N(C)C)cc1	6.5 µM	22.7%	1.92 equiv	33.4%	7.1 µM	–	–	12.4 µM	0.57
